From ChEMBL document CHEMBL1139254, “Synthesis and in vitro activities of a new antiviral duplex drug linking Zidovudine (AZT) and Foscarnet (PFA) via an octadecylglycerol residue” (Bioorg Med Chem, 2009) come the findings set out here.

Broadly, the IC50 is the point on the concentration scale where inhibition reaches its midpoint. By EC50 is commonly meant the concentration at which the effect is half-maximal.

The test system of series [1] is Human betaherpesvirus 5. Description: Antiviral activity against ganciclovir-resistant HCMV3 isolate replication in HFF cells by plaque reduction assay. It is filed as functional, organism-based. The conditions noted are these: Human betaherpesvirus 5, HFF. Put shortly: (§1)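 Plaque reduction run as a modified, simplified micro-culture, cell-associated immediate-early assay on human foreskin fibroblast monolayers (passage 15–30) in MEM with 10% FCS. Drug was diluted in MEM–10% FCS from a 100 mM PBS stock. IC50 came from Probit analysis. Strain HCMV-3res carries the UL97 C603W mutation. U405 is a clinical isolate from a pediatric stem cell transplant recipient.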
In general terms: Plaque reduction counts the foci of infection that form in a cell layer.

The test system of series [2] is Human betaherpesvirus 5. As to the kind of experiment: Antiviral activity against ganciclovir-resistant HCMV U405 isolate replication in HFF cells by plaque reduction assay. It is filed as functional, organism-based. The conditions noted are these: Human betaherpesvirus 5, HFF. Put shortly:
as §1

For series [3], the system named is Human alphaherpesvirus 1. Description: Antiviral activity against acyclovir-sensitive HSV1 KOS isolate replication in african green monkey Vero cells by plaque reduction assay. It is filed as functional, organism-based. Particulars: Human alphaherpesvirus 1, Vero. Put shortly:
(§2)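 HSV-1 was grown and assayed by plaque reduction in Vero cell monolayers in MEM with 10% FCS. Drug was diluted in MEM–10% FCS from a 100 mM PBS stock, and IC50 was read from the plaque counts. KOS-M was derived from KOS by 3 weeks of passage in 13 μM ACV.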

The test system of series [4] is Human alphaherpesvirus 1. Description: Antiviral activity against acyclovir-resistant HSV1 K143 isolate replication in african green monkey Vero cells by plaque reduction assay. The conditions noted are these: Human alphaherpesvirus 1, Vero. It is filed as functional, organism-based. Summed up: as §2
Series [5] has as its system Human alphaherpesvirus 1. Description: Antiviral activity against acyclovir-resistant HSV1 KOS-M isolate replication in african green monkey Vero cells by plaque reduction assay. The conditions noted are these: Human alphaherpesvirus 1, Vero. It is filed as functional, organism-based. Summed up:
as §2

Series [6] deals with Human alphaherpesvirus 1. Description: Antiviral activity against acyclovir-resistant HSV1 L182 isolate replication in african green monkey Vero cells by plaque reduction assay. The conditions noted are these: Human alphaherpesvirus 1, Vero. It is filed as functional, organism-based. Put shortly: as §2
Series [7] is described as follows: Therapeutic index, IC50 for human CEM-SS cells to EC50 for HIV1. It is filed as cell-based. The conditions noted are these: read-out: Ratio IC50/EC50. Put shortly: (§3)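 Run at the National Cancer Institute (USA). The assay rests on HIV killing T4 lymphocytes. EC50 is the concentration protecting against virus cytopathic effect, and IC50 is 50% inhibition of cell growth. The therapeutic index is TI50 = IC50/EC50.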

The subject of a further series is CEM-SS. Description: Growth inhibition of human CEM-SS cells. It is filed as cell-based. Summed up: as §3
Series [8] concerns Human betaherpesvirus 5. As to the kind of experiment: Antiviral activity against ganciclovir-sensitive HCMV1 isolate replication in HFF cells by plaque reduction assay. It is filed as functional, organism-based. Particulars: Human betaherpesvirus 5, HFF. Put shortly: as §1
Series [9] concerns Human alphaherpesvirus 1. Description: Antiviral activity against acyclovir-sensitive HSV1 L177 isolate replication in african green monkey Vero cells by plaque reduction assay. It is filed as functional, organism-based. The conditions noted are these: Human alphaherpesvirus 1, Vero. Put shortly: as §2
The test system of series [10] is Human immunodeficiency virus 1. As to the kind of experiment: Antiviral activity against HIV1 infected in human CEM-SS cells assessed as inhibition of virus-induced cytopathic effect by plaque reduction assay. It is filed as functional, organism-based. Particulars: Human immunodeficiency virus 1, CEM-SS. Summed up:
as §3
(Protection from cytopathic effect is a common read-out in antiviral testing.)

Series [11] concerns Human alphaherpesvirus 1. Description: Antiviral activity against acyclovir-sensitive HSV1 K161 isolate replication in african green monkey Vero cells by plaque reduction assay. It is filed as functional, organism-based. Particulars: Human alphaherpesvirus 1, Vero. Put shortly: as §2

Take `CCCCCCCCCCCCCCCCCCOC[C@H](COP(=O)(O)C(=O)O)OP(=O)(O)OC[C@H]1O[C@@H](n2cc(C)c(=O)[nH]c2=O)C[C@@H]1N=[N+]=[N-]`: the IC50 in the series with Human betaherpesvirus 5 [1] was 1.18 µM; in the series on Human betaherpesvirus 5 [2], 4.29 µM; with Human alphaherpesvirus 1 [3] it was 4.02 µM; with Human alphaherpesvirus 1 [4], 4.59 µM; in the series with Human alphaherpesvirus 1 [5], 3.39 µM; with Human alphaherpesvirus 1 [6], 1.87 µM. The IC50 came to 92.7 µM in the series on CEM-SS, 2.78 µM with Human betaherpesvirus 5 [8], 1.92 µM in the series with Human alphaherpesvirus 1 [9] and 2.27 µM in the series on Human alphaherpesvirus 1 [11]. In addition, in series [7], the selectivity ratio was 454. Also, in series [10], the concentration giving a half-maximal response (EC50) worked out at 0.17 µM.

Take `Nc1nc2c(ncn2COCCO)c(=O)[nH]1` [ACYCLOVIR]: the concentration for half-maximal inhibition (IC50) was determined as 3.04 µM in the series on Human alphaherpesvirus 1 [3]; 75.1 µM in the series on Human alphaherpesvirus 1 [4]; 31.2 µM in the series with Human alphaherpesvirus 1 [5]; 9.51 µM in the series with Human alphaherpesvirus 1 [6]; 0.32 µM in the series on Human alphaherpesvirus 1 [9]; 0.58 µM in the series with Human alphaherpesvirus 1 [11].

`O=C(O)P(=O)(O)O` [FOSCARNET]: the 50% inhibitory concentration (IC50) in the series with Human betaherpesvirus 5 [1] amounted to 67.5 µM; in the series with Human betaherpesvirus 5 [2] it was 400 µM; in the series with Human alphaherpesvirus 1 [3], 125 µM; in the series on Human alphaherpesvirus 1 [5], 112 µM; in the series with Human alphaherpesvirus 1 [6], 46 µM; in the series on Human alphaherpesvirus 1 [9] it was 64 µM.

For the compound `Nc1nc2c(ncn2COC(CO)CO)c(=O)[nH]1` [GANCICLOVIR], the values for the IC50 in the series on Human betaherpesvirus 5 [1] and in the series with Human betaherpesvirus 5 [8] were 16.4 µM and 3.22 µM, respectively.
